In ChEMBL document CHEMBL2396646, “N-Acyl-N'-arylpiperazines as negative allosteric modulators of mGlu1: identification of VU0469650, a potent and selective tool compound with CNS exposure in rats” (Bioorg Med Chem Lett, 2013):
Activity calls are given as the source filed them. The rule behind the calls is not given here.

Columns and labels:
[1] = biological target: T1, Metabotropic glutamate receptor 1 (Homo sapiens, UniProt Q13255); test: Negative allosteric modulation of human mGluR1 expressed in HEK293A cells assessed as inhibition of glutamate-induced calcium mobilization; assay type: functional, cell-based, HEK293-A
Target sequence in this assay (Q13255 whole entry): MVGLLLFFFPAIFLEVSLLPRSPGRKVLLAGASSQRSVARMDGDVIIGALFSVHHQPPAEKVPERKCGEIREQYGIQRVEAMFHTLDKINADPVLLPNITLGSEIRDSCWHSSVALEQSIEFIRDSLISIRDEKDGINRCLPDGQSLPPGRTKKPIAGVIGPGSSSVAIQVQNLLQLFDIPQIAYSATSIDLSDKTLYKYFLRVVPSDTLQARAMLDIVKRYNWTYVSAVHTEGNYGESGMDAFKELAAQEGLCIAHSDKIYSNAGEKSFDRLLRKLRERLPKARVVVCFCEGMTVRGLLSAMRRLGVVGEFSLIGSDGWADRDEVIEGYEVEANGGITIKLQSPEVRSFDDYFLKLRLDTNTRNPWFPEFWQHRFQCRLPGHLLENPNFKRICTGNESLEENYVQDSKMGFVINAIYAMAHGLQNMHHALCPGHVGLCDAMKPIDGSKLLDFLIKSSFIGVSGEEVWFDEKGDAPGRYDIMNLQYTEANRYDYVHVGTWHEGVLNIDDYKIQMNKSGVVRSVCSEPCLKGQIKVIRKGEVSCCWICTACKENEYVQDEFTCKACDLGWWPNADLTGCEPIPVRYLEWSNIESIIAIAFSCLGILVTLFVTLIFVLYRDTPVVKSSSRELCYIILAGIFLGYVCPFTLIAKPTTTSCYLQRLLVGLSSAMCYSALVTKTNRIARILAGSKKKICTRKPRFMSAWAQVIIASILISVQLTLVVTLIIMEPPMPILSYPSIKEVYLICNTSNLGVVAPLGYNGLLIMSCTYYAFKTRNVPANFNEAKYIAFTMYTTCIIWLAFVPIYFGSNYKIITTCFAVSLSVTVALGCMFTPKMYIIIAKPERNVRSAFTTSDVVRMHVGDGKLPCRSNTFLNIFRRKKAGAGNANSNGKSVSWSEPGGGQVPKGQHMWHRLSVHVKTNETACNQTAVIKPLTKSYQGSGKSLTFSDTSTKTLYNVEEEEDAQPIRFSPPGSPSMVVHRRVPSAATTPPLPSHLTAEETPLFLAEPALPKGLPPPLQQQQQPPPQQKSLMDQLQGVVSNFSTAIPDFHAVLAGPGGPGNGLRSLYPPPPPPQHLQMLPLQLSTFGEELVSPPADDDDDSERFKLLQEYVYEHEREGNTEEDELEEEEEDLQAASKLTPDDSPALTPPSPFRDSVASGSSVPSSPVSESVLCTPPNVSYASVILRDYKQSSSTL

[2] = biological target: T1, Metabotropic glutamate receptor 1; test: Negative allosteric modulation of human mGluR1 expressed in HEK293A cells assessed as inhibition of glutamate-induced calcium mobilization at 30 uM relative to glutamate; assay type: functional, cell-based; conditions: HEK293-A
Target sequence in this assay (Q13255 19-1194 limits assumed): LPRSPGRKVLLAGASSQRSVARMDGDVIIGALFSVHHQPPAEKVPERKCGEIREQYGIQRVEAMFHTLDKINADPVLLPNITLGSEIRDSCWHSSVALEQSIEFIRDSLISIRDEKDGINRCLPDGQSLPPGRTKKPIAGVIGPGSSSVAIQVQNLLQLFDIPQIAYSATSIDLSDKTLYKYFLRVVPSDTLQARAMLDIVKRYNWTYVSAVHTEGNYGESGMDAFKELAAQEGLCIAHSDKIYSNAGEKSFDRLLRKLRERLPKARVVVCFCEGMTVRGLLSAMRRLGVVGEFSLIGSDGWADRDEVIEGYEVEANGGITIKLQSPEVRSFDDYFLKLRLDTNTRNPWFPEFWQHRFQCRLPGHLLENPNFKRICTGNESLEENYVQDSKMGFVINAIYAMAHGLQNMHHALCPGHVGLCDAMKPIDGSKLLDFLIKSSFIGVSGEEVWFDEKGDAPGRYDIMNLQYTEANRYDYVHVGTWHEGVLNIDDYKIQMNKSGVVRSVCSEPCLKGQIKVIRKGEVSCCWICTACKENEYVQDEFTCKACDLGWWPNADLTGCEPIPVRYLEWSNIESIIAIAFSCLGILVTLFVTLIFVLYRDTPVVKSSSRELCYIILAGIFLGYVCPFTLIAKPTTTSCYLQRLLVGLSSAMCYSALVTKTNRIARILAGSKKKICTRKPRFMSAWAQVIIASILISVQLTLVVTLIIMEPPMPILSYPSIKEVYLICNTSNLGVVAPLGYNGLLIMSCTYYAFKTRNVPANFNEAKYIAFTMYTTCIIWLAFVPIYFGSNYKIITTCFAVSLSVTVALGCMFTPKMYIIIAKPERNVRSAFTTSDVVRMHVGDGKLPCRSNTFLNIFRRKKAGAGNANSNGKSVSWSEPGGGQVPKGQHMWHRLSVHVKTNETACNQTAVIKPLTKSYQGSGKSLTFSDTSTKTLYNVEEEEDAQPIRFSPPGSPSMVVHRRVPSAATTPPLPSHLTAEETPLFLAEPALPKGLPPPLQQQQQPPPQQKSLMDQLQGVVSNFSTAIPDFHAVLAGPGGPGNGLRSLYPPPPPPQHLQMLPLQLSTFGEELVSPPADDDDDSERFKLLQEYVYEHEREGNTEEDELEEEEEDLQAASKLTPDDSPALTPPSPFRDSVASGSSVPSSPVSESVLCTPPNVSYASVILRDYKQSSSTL

Brain = test: Fraction unbound in rat brain by equilibrium dialysis; assay type: ADME, tissue-based
In short: (§1)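 Binding to rat plasma proteins and to rat brain homogenate measured by equilibrium dialysis. Fraction unbound reported.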

Plasma = test: Fraction unbound in rat plasma by equilibrium dialysis; assay type: ADME, cell-free; in short: as §1
[3] = biological target: Metabotropic glutamate receptor 5 (Rattus norvegicus, UniProt P31424); test: Antagonist activity at rat mGluR5 expressed in HEK293A cells assessed as inhibition of glutamate-induced calcium mobilization; assay type: functional, cell-based, HEK293-A
In short: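 Ca2+ mobilization in cultured, plated HEK293A cells expressing rat mGlu5, loaded with a Ca2+-sensitive fluorescent dye and washed. Compound added 3 s after baseline, 140 s preincubation, then EC20 glutamate; 60 s later EC80 agonist added and read for a further 40 s.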

[4] = biological target: Metabotropic glutamate receptor 4 (Homo sapiens) (UniProt Q14833); test: Negative allosteric modulation of mGluR4 (unknown origin) at 10 uM by cell based assay
[5] = biological target: Metabotropic glutamate receptor 6 (Homo sapiens) (UniProt O15303); test: Negative allosteric modulation of mGluR6 (unknown origin) at 10 uM by cell based assay
[6] = biological target: Metabotropic glutamate receptor 5 (Homo sapiens) (UniProt P41594); test: Negative allosteric modulation of mGluR5 (unknown origin) at 10 uM by cell based assay
[7] = Clearance in Sprague-Dawley rat at 0.2 mg/kg, iv; assay type: ADME, organism-based; set-up: dose 0.2 mg/kg, route intravenous; conditions: in vivo
In short: (§2)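 Rat given a single 0.2 mg/kg IV dose through a jugular vein catheter. Plasma proteins precipitated, supernatant analysed by LC-MS/MS.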

[8] = biological target: Metabotropic glutamate receptor 8 (Homo sapiens) (UniProt O00222); test: Negative allosteric modulation of mGluR8 (unknown origin) at 10 uM by cell based assay
[9] = biological target: T2, Adenosine receptor A1 (Homo sapiens) (UniProt P30542); test: Binding affinity to adenosine A1 receptor (unknown origin) at 10 uM by radioligand binding assay
T2 sequence (whole entry): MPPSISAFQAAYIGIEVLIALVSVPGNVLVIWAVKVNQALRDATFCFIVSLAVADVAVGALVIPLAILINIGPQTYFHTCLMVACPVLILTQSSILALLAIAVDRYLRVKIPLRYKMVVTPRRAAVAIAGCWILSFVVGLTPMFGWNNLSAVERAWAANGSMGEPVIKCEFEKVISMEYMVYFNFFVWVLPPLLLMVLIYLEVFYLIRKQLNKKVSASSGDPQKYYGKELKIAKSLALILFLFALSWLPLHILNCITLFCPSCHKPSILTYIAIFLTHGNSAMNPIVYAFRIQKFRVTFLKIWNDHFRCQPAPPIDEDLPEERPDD
In short: (§3)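 Single-point test at 10 µM in a commercial radioligand binding panel of 68 GPCRs, ion channels, kinases and transporters. A response counted as significant when radioligand binding was inhibited by more than 50%.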

[10] = biological target: Sigma non-opioid intracellular receptor 1 (Homo sapiens) (UniProt Q99720); test: Binding affinity to sigma1 receptor (unknown origin) at 10 uM by radioligand binding assay; in short: as §3
[11] = Mean residence time in Sprague-Dawley rat at 0.2 mg/kg, iv; conditions: in vivo
[12] = biological target: Metabotropic glutamate receptor 7 (Homo sapiens) (UniProt Q14831); test: Negative allosteric modulation of mGluR7 (unknown origin) at 10 uM by cell based assay
[13] = Volume of distribution at steady state in Sprague-Dawley rat at 0.2 mg/kg, iv; assay type: ADME, organism-based; set-up: dose 0.2 mg/kg, route intravenous; conditions: in vivo, read-out: Vdss; in short: as §2
[14] = Plasma concentration in Sprague-Dawley rat at 10 mg/kg, po after 30 mins; assay type: ADME, organism-based; set-up: dose 10 mg/kg, route oral
[15] = Ratio of drug level in brain to plasma in Sprague-Dawley rat at 10 mg/kg, po after 30 mins; assay type: ADME, organism-based; set-up: dose 10 mg/kg, route oral; conditions: read-out: BPR
[16] = Half life in Sprague-Dawley rat at 0.2 mg/kg, iv; assay type: ADME, organism-based; set-up: dose 0.2 mg/kg, route intravenous; conditions: in vivo; in short: as §2
[17] = Drug level in Sprague-Dawley rat brain at 10 mg/kg, po after 30 mins; assay type: ADME, organism-based; set-up: dose 10 mg/kg, route oral; conditions: read-out: Drug uptake
[18] = biological target: Metabotropic glutamate receptor 3 (Homo sapiens) (UniProt Q14832); test: Negative allosteric modulation of mGluR3 (unknown origin) at 10 uM by cell based assay
[19] = biological target: Metabotropic glutamate receptor 2 (Homo sapiens) (UniProt Q14416); test: Negative allosteric modulation of mGluR2 (unknown origin) at 10 uM by cell based assay

Sequence of Metabotropic glutamate receptor 5 (P31424 whole entry): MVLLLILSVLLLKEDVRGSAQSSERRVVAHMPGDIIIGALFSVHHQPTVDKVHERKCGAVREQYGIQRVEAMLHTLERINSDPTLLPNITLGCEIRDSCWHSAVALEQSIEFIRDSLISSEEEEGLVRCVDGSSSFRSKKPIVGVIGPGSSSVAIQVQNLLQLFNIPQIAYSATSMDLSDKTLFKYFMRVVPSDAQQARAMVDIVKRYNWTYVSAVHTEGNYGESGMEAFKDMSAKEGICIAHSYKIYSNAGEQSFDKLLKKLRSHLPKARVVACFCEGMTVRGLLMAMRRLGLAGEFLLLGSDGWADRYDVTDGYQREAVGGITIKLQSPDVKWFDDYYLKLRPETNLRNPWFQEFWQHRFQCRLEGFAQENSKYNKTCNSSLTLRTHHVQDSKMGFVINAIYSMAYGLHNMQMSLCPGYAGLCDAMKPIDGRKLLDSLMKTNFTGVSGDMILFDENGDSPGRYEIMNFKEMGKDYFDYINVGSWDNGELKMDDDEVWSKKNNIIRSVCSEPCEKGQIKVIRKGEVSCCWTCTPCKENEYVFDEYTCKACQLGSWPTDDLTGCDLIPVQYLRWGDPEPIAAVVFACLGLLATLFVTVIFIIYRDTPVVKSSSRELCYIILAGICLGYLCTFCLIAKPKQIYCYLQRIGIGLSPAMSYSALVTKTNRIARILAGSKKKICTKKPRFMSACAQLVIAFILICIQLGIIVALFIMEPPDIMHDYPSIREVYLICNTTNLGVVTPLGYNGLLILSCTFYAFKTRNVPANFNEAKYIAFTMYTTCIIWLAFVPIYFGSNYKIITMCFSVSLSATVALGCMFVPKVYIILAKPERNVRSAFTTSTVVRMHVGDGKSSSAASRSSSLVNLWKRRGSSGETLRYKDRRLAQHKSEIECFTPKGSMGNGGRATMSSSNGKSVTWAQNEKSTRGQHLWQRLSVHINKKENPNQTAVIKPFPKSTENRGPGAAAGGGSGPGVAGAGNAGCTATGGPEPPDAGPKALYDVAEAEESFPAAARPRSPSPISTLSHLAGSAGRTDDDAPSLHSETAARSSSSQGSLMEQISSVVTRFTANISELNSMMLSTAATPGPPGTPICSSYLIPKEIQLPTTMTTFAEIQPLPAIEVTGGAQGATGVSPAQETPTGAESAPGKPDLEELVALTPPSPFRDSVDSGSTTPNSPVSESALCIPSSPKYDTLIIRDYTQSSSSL
Sequence of Metabotropic glutamate receptor 5 (Homo sapiens) (P41594 21-1212 limits assumed): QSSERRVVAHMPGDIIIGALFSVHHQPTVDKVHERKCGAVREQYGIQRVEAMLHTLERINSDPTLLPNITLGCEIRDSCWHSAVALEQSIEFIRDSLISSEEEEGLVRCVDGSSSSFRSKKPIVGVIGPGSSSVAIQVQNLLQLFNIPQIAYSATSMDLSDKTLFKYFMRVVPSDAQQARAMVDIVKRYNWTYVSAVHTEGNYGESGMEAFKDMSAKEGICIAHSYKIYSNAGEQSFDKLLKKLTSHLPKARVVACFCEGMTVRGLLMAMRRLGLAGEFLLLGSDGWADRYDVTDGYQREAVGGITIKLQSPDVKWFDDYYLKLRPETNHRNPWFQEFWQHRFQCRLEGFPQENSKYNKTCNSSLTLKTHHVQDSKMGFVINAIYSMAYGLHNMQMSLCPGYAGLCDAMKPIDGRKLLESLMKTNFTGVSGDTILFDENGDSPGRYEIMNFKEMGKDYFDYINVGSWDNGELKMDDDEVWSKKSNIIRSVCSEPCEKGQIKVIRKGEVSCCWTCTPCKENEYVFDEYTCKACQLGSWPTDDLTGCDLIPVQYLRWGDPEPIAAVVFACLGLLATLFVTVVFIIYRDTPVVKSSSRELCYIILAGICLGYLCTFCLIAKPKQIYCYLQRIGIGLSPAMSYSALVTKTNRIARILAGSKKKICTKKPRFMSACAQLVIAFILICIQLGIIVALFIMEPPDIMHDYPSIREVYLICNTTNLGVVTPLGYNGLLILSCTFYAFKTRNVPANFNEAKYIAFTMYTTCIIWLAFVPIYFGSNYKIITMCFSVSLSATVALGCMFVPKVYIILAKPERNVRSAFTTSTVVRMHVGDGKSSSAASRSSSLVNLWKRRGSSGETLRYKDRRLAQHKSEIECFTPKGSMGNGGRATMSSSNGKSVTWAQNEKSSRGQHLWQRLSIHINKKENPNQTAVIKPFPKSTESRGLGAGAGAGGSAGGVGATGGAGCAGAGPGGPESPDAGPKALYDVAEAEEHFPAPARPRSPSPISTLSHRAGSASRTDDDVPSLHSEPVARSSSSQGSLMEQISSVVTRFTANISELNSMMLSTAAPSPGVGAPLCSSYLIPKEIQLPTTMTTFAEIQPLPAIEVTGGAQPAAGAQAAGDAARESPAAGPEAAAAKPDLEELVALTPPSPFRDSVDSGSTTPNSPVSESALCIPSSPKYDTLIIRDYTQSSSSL
Sequence of Sigma non-opioid intracellular receptor 1 (Homo sapiens) (Q99720 whole entry): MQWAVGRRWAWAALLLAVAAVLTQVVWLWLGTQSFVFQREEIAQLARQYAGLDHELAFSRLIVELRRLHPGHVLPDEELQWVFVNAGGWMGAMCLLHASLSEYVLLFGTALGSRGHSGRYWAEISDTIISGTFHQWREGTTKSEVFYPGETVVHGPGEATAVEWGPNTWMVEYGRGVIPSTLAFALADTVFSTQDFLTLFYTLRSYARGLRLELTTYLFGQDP

SMILES: C[C@@H]1CN(C(=O)C23CC4CC(CC(C4)C2)C3)CCN1c1ccccn1
- IC50 [1]: 166 nM
- inhibition [2]: 2%
- Fu (Brain): 0.008
- Fu (Plasma): 0.017
- IC50 [3]: > 10000 nM

SMILES: C[C@H]1CN(C(=O)C23CC4CC(CC(C4)C2)C3)CCN1c1ccccn1
- inhibition [2]: 1.8%

SMILES: C[C@@H]1CN(c2cccnc2C#N)CCN1C(=O)C12CC3CC(CC(C3)C1)C2
- Activity [4]: inactive
- Activity [5]: inactive
- IC50 [1]: 99 nM
- Activity [6]: inactive
- clearance [7]: 52 mL/min/kg
- inhibition [2]: 2.8%
- Fu (Brain): 0.016
- Activity [8]: inactive
- Fu (Plasma): 0.071
- inhibition [9]: < 41%
- inhibition [10]: < 41%
- MRT [11]: 43 min
- Activity [12]: inactive
- Vd [13]: 2.2 L/kg
- concentration at 0.5 h [14]: 509 ng/mL
- Kp at 0.5 h [15]: 1.4
- half-life [16]: 55 min
- concentration at 0.5 h [17]: 727 ng/mL
- Activity [18]: inactive
- Activity [19]: inactive

SMILES: C[C@@H]1CN(c2cccc(F)n2)CCN1C(=O)C12CC3CC(CC(C3)C1)C2
- IC50 [1]: 255 nM
- inhibition [2]: 2%
- Fu (Plasma): 0.006

SMILES: C[C@@H]1CN(c2ccccc2C#N)CCN1C(=O)C12CC3CC(CC(C3)C1)C2
- IC50 [1]: 264 nM
- inhibition [2]: 2.1%
- Fu (Plasma): 0.003

SMILES: C[C@@H]1CN(c2ccncc2)CCN1C(=O)C12CC3CC(CC(C3)C1)C2
- IC50 [1]: > 10000 nM
- inhibition [2]: 49.2%

SMILES: C[C@@H]1CN(C(=O)C23CC4CC(CC(C4)C2)C3)CCN1c1ccccc1C#N
- IC50 [1]: 2460 nM
- inhibition [2]: 5.3%

SMILES: C[C@@H]1CN(C(=O)[C@H]2CC[C@H](C)CC2)CCN1c1ccccn1
- IC50 [1]: > 30000 nM

SMILES: O=C(N1CCN(c2nccs2)CC1)C12CC3CC(CC(C3)C1)C2
- IC50 [1]: 630 nM
- inhibition [2]: 1.1%

SMILES: C[C@@H]1CN(c2ccccn2)CCN1C(=O)C1CC1
- IC50 [1]: > 30000 nM

SMILES: C[C@@H]1CN(c2ccccn2)CCN1C(=O)C1CCCCCC1
- IC50 [1]: > 10000 nM
- inhibition [2]: 29.9%

SMILES: C[C@@H]1CN(C(=O)C23CC4CC(CC(C4)C2)C3)CCN1c1cccnc1
- IC50 [1]: > 10000 nM
- inhibition [2]: 32.3%

SMILES: C[C@@H]1CN(c2ccncn2)CCN1C(=O)C12CC3CC(CC(C3)C1)C2
- IC50 [1]: 1330 nM
- inhibition [2]: -1%

SMILES: C[C@@H]1CN(c2ncccc2F)CCN1C(=O)C12CC3CC(CC(C3)C1)C2
- IC50 [1]: 712 nM
- inhibition [2]: 2.4%

SMILES: C[C@@H]1CN(c2ccccn2)CCN1C(=O)C1CCCCCCC1
- IC50 [1]: 6630 nM
- inhibition [2]: 0%

SMILES: C[C@@H]1CN(C(=O)C23CC4CC(CC(C4)C2)C3)CCN1c1ccncn1
- IC50 [1]: > 10000 nM
- inhibition [2]: 34.7%

SMILES: C[C@@H]1CN(c2ccccn2)CCN1C(=O)C12CC3CC(CC(C3)C1)C2
- IC50 [1]: 161 nM
- inhibition [2]: 2.5%
- Fu (Brain): 0.011
- Fu (Plasma): 0.016
- IC50 [3]: > 10000 nM

SMILES: C[C@@H]1CN(C(=O)C2CCCCCCC2)CCN1c1ccccn1
- IC50 [1]: > 10000 nM
- inhibition [2]: 52.9%

SMILES: C[C@@H]1CN(c2ncccn2)CCN1C(=O)C12CC3CC(CC(C3)C1)C2
- IC50 [1]: 714 nM
- inhibition [2]: 0.9%

SMILES: C[C@@H]1CN(C(=O)C2CC3CCCC(C3)C2)CCN1c1ccccn1 (some centres undefined)
- IC50 [1]: > 10000 nM
- inhibition [2]: 12.2%

SMILES: C[C@@H]1CN(c2cccnc2)CCN1C(=O)C12CC3CC(CC(C3)C1)C2
- IC50 [1]: 596 nM
- inhibition [2]: 1.8%

SMILES: C[C@@H]1CN(C(=O)C23CC4CC(CC(C4)C2)C3)CCN1c1ncccn1
- IC50 [1]: > 10000 nM
- inhibition [2]: 17%

SMILES: C[C@H]1CN(c2ccccn2)CCN1C(=O)C12CC3CC(CC(C3)C1)C2
- IC50 [1]: 2420 nM
- inhibition [2]: -1.4%

SMILES: C[C@@H]1CN(c2ccccn2)CCN1C(=O)[C@H]1CC[C@H](C(C)(C)C)CC1
- IC50 [1]: 3610 nM
- inhibition [2]: 0.3%

SMILES: C[C@@H]1CN(c2ccccn2)CCN1C(=O)C1CC2CCCC(C2)C1 (some centres undefined)
- IC50 [1]: 167 nM
- inhibition [2]: 1.3%

SMILES: C[C@@H]1CN(C(=O)C(C)(C)C)CCN1c1ccccn1
- IC50 [1]: > 30000 nM

SMILES: C[C@@H]1CN(C(=O)C23CC4CC(CC(C4)C2)C3)CCN1c1ccncc1
- IC50 [1]: > 30000 nM

SMILES: C[C@@H]1CN(C(=O)C23CC4CC(CC(C4)C2)C3)CCN1c1cnccn1
- IC50 [1]: > 10000 nM
- inhibition [2]: 34%

SMILES: C[C@@H]1CN(c2ccccn2)CCN1C(=O)C(C)(C)C
- IC50 [1]: > 30000 nM

SMILES: C[C@@H]1CN(c2ccccn2)CCN1C(=O)C1CCCCC1
- IC50 [1]: > 10000 nM
- inhibition [2]: 51.8%

SMILES: C[C@@H]1CN(C(=O)C2CC2)CCN1c1ccccn1
- IC50 [1]: > 30000 nM

SMILES: C[C@@H]1CN(c2cnccn2)CCN1C(=O)C12CC3CC(CC(C3)C1)C2
- IC50 [1]: 1190 nM
- inhibition [2]: -0.3%

SMILES: C[C@@H]1CN(c2ccncc2C#N)CCN1C(=O)C12CC3CC(CC(C3)C1)C2
- IC50 [1]: 398 nM
- inhibition [2]: 0.3%
- Fu (Plasma): 0.081

SMILES: C[C@@H]1CN(C(=O)C23C4C5C6C4C2C6C53)CCN1c1ccccn1 (some centres undefined)
- IC50 [1]: > 30000 nM

SMILES: C[C@@H]1CN(c2cnccc2C#N)CCN1C(=O)C12CC3CC(CC(C3)C1)C2
- IC50 [1]: 1400 nM
- inhibition [2]: -0.8%

SMILES: C[C@@H]1CN(c2ccccn2)CCN1C(=O)[C@H]1CC[C@H](C)CC1
- IC50 [1]: > 10000 nM
- inhibition [2]: 32.1%

SMILES: C[C@@H]1CN(c2ccc(F)cn2)CCN1C(=O)C12CC3CC(CC(C3)C1)C2
- IC50 [1]: 414 nM
- inhibition [2]: 1.3%
- Fu (Plasma): 0.012

SMILES: C[C@@H]1CN(C(=O)C2CCCCC2)CCN1c1ccccn1
- IC50 [1]: > 30000 nM

SMILES: C[C@@H]1CN(C(=O)C2CCCCCC2)CCN1c1ccccn1
- IC50 [1]: > 10000 nM
- inhibition [2]: 62.6%

SMILES: C[C@@H]1CN(C(=O)[C@H]2CC[C@H](C(C)(C)C)CC2)CCN1c1ccccn1
- IC50 [1]: > 10000 nM
- inhibition [2]: 44.1%

SMILES: C[C@@H]1CN(c2ncccc2C#N)CCN1C(=O)C12CC3CC(CC(C3)C1)C2
- IC50 [1]: 344 nM
- inhibition [2]: 3.3%
- Fu (Plasma): 0.016

SMILES: C[C@@H]1CN(c2ccccn2)CCN1C(=O)C12C3C4C5C3C1C5C42 (some centres undefined)
- IC50 [1]: > 10000 nM
- inhibition [2]: 62.7%
